Reference: ChEMBL document CHEMBL4689842, “EUbOPEN Chemogenomics Library wave 1” (2021)

System: U2OS
Assay: Multiplex assay against U2OS
Format: toxicity, cell-based
Settings: human
How it was run: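 With compound added, live cells were imaged on a CQ1 microscope at 37°C and 5% CO2; staining with Hoechst33342, BioTracker Green Microtubule Cytoskeleton Dye, MitoTracker Red and Annexin V Alexa Fluor 680 had been done at seeding. The CellPathfinder machine-learning gating scheme split cells into Hoechst high-intensity objects or normal cells, normal cells into healthy, pyknosed or fragmented nuclei, and pyknosed cells into mitotic or apoptotic. The tubulin, mitochondrial-mass and membrane-permeability phenotypes are per cents of healthy-nucleus cells.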

[1] = 12 h, 1 µM, compound concentration 1 uM, replicate 1
[2] = 12 h, 1 µM, compound concentration 1 uM, replicate 2
[3] = 12 h, 10 µM, compound concentration 10 uM, replicate 1
[4] = 12 h, 10 µM, compound concentration 10 uM, replicate 2
[5] = 24 h, 1 µM, compound concentration 1 uM, replicate 1
[6] = 24 h, 1 µM, compound concentration 1 uM, replicate 2
[7] = 24 h, 10 µM, compound concentration 10 uM, replicate 1
[8] = 24 h, 10 µM, compound concentration 10 uM, replicate 2
[9] = 48 h, 1 µM, compound concentration 1 uM, replicate 1
[10] = 48 h, 1 µM, compound concentration 1 uM, replicate 2
[11] = 48 h, 10 µM, compound concentration 10 uM, replicate 1
[12] = 48 h, 10 µM, compound concentration 10 uM, replicate 2

Structure (SMILES): CCCCCNC(=N)N/N=C/c1c[nH]c2ccc(OC)cc12.O=C(O)/C=C\C(=O)O [TEGASEROD MALEATE]
- Population Apoptotic (%) [1]: 66%
- Population Fragmented Nuclei (%) [1]: 12%
- Population Healthy Nuclei (%) [1]: 75%
- Population Hoechst High Intensity Objects (%) [1]: 8%
- Population Membrane Permeable-Phenotype (%) [1]: 4%
- Population Mitochondria Different-Phenotype (%) [1]: 16%
- Population Mitotic Cells (%) [1]: 33%
- Population Normal (%) [1]: 91%
- Population Pyknosed Nuclei (%) [1]: 11%
- Population Tubulin-Different-Phenotype (%) [1]: 10%
- Total Cell Count [1]: 73
- Population Apoptotic (%) [2]: 20%
- Population Healthy Nuclei (%) [2]: 79%
- Population Hoechst High Intensity Objects (%) [2]: 3%
- Population Mitochondria Different-Phenotype (%) [2]: 22%
- Population Mitotic Cells (%) [2]: 80%
- Population Normal (%) [2]: 96%
- Population Pyknosed Nuclei (%) [2]: 8%
- Population Tubulin-Different-Phenotype (%) [2]: 14%
- Total Cell Count [2]: 74
- Population Apoptotic (%) [3]: 92%
- Population Fragmented Nuclei (%) [3]: 36%
- Population Healthy Nuclei (%) [3]: 0%
- Population Hoechst High Intensity Objects (%) [3]: 12%
- Population Membrane Permeable-Phenotype (%) [3]: 100%
- Population Mitochondria Different-Phenotype (%) [3]: 100%
- Population Mitotic Cells (%) [3]: 7%
- Population Normal (%) [3]: 87%
- Population Pyknosed Nuclei (%) [3]: 62%
- Population Tubulin-Different-Phenotype (%) [3]: 100%
- Total Cell Count [3]: 167
- Population Apoptotic (%) [4]: 100%
- Population Fragmented Nuclei (%) [4]: 22%
- Population Healthy Nuclei (%) [4]: 3%
- Population Hoechst High Intensity Objects (%) [4]: 35%
- Population Mitotic Cells (%) [4]: 0%
- Population Normal (%) [4]: 64%
- Population Pyknosed Nuclei (%) [4]: 73%
- Total Cell Count [4]: 64
- Population Apoptotic (%) [5]: 47%
- Population Fragmented Nuclei (%) [5]: 9%
- Population Healthy Nuclei (%) [5]: 78%
- Population Hoechst High Intensity Objects (%) [5]: 4%
- Population Membrane Permeable-Phenotype (%) [5]: 6%
- Population Mitochondria Different-Phenotype (%) [5]: 13%
- Population Mitotic Cells (%) [5]: 52%
- Population Normal (%) [5]: 95%
- Population Pyknosed Nuclei (%) [5]: 12%
- Population Tubulin-Different-Phenotype (%) [5]: 13%
- Total Cell Count [5]: 88
- Population Apoptotic (%) [6]: 87%
- Population Fragmented Nuclei (%) [6]: 10%
- Population Healthy Nuclei (%) [6]: 77%
- Population Hoechst High Intensity Objects (%) [6]: 5%
- Population Membrane Permeable-Phenotype (%) [6]: 5%
- Population Mitochondria Different-Phenotype (%) [6]: 21%
- Population Mitotic Cells (%) [6]: 12%
- Population Normal (%) [6]: 94%
- Population Tubulin-Different-Phenotype (%) [6]: 7%
- Total Cell Count [6]: 89
- Population Apoptotic (%) [7]: 85%
- Population Fragmented Nuclei (%) [7]: 42%
- Population Healthy Nuclei (%) [7]: 1%
- Population Hoechst High Intensity Objects (%) [7]: 16%
- Population Membrane Permeable-Phenotype (%) [7]: 100%
- Population Mitochondria Different-Phenotype (%) [7]: 100%
- Population Mitotic Cells (%) [7]: 14%
- Population Normal (%) [7]: 83%
- Population Pyknosed Nuclei (%) [7]: 56%
- Population Tubulin-Different-Phenotype (%) [7]: 100%
- Total Cell Count [7]: 180
- Population Apoptotic (%) [8]: 100%
- Population Fragmented Nuclei (%) [8]: 44%
- Population Healthy Nuclei (%) [8]: 26%
- Population Hoechst High Intensity Objects (%) [8]: 39%
- Population Mitotic Cells (%) [8]: 0%
- Population Normal (%) [8]: 60%
- Population Pyknosed Nuclei (%) [8]: 28%
- Total Cell Count [8]: 70
- Population Apoptotic (%) [9]: 44%
- Population Fragmented Nuclei (%) [9]: 7%
- Population Healthy Nuclei (%) [9]: 85%
- Population Hoechst High Intensity Objects (%) [9]: 3%
- Population Membrane Permeable-Phenotype (%) [9]: 2%
- Population Mitochondria Different-Phenotype (%) [9]: 11%
- Population Mitotic Cells (%) [9]: 55%
- Population Normal (%) [9]: 96%
- Population Pyknosed Nuclei (%) [9]: 7%
- Population Tubulin-Different-Phenotype (%) [9]: 7%
- Total Cell Count [9]: 112
- Population Apoptotic (%) [10]: 35%
- Population Fragmented Nuclei (%) [10]: 10%
- Population Healthy Nuclei (%) [10]: 75%
- Population Hoechst High Intensity Objects (%) [10]: 1%
- Population Membrane Permeable-Phenotype (%) [10]: 6%
- Population Mitochondria Different-Phenotype (%) [10]: 17%
- Population Mitotic Cells (%) [10]: 64%
- Population Normal (%) [10]: 98%
- Population Pyknosed Nuclei (%) [10]: 13%
- Population Tubulin-Different-Phenotype (%) [10]: 10%
- Total Cell Count [10]: 110
- Population Apoptotic (%) [11]: 91%
- Population Fragmented Nuclei (%) [11]: 50%
- Population Healthy Nuclei (%) [11]: 1%
- Population Hoechst High Intensity Objects (%) [11]: 14%
- Population Membrane Permeable-Phenotype (%) [11]: 100%
- Population Mitochondria Different-Phenotype (%) [11]: 100%
- Population Mitotic Cells (%) [11]: 8%
- Population Normal (%) [11]: 85%
- Population Pyknosed Nuclei (%) [11]: 48%
- Population Tubulin-Different-Phenotype (%) [11]: 100%
- Total Cell Count [11]: 260
- Population Apoptotic (%) [12]: 100%
- Population Fragmented Nuclei (%) [12]: 64%
- Population Healthy Nuclei (%) [12]: 24%
- Population Hoechst High Intensity Objects (%) [12]: 39%
- Population Membrane Permeable-Phenotype (%) [12]: 90%
- Population Mitochondria Different-Phenotype (%) [12]: 90%
- Population Mitotic Cells (%) [12]: 0%
- Population Normal (%) [12]: 60%
- Population Pyknosed Nuclei (%) [12]: 11%
- Population Tubulin-Different-Phenotype (%) [12]: 90%
- Total Cell Count [12]: 103
